Measured values pooled from the literature.
Each line is one published result; the experiments were not run side by side.
Target: Mitogen-activated protein kinase kinase kinase kinase 2 (MAP4K2, Homo sapiens, UniProt Q12851)
One construct used (Q12851 1-820): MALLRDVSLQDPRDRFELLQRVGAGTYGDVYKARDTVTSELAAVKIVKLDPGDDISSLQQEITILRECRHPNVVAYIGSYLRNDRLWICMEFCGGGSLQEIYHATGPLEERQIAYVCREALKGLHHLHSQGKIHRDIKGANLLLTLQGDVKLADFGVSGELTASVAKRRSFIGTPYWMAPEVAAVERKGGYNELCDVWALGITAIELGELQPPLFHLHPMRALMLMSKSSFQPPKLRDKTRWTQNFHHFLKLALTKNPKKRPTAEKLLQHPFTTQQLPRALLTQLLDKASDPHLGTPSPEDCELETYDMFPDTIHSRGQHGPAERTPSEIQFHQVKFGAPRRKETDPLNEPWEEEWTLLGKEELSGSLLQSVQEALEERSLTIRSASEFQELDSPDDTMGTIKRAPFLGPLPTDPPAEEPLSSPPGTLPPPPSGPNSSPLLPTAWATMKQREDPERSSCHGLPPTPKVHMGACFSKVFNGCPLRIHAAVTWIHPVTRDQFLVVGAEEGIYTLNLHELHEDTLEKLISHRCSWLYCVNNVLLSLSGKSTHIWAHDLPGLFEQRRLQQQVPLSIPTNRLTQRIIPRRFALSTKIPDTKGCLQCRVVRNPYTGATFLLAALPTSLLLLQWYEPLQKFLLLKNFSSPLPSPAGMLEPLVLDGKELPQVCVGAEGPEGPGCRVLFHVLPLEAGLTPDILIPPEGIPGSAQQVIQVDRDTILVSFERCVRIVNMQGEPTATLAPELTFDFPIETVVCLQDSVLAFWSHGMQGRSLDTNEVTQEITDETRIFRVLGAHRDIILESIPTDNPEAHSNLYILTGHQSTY

| Structure (SMILES) | assay | conditions | quantity | result |
| --- | --- | --- | --- | --- |
| CC(C)(O)c1cncc(-c2nc3ccc(F)cc3n2C2CC2)c1 | cell-free assay, competition with immobilised ligand | 1 µM | remaining binding | 98% |
| CC(C)(O)[C@H]1CC[C@H](Nc2ccc3ncc(-c4cccc(C(F)(F)F)c4)n3n2)CC1 | enzyme activity, inhibitor | 1 µM | remaining activity | 94.6% |
| CCN(CC)CCNC(=O)c1c(C)[nH]c(/C=C2\C(=O)Nc3ccc(F)cc32)c1C | enzyme activity, inhibitor | 0.3 µM | inhibition | 45% |
| FC(F)(F)Oc1cccc(-c2cnc3ccc(-c4ccncc4)nn23)c1 | enzyme activity, inhibitor, radiometric | 5 µM | activity vs control | 33% |
| CNC(=O)c1cc(Oc2ccc(NC(=O)Nc3ccc(Cl)c(C(F)(F)F)c3)cc2)ccn1 | enzyme activity, inhibitor | 0.3 µM | inhibition | 5% |
| Cn1c(=O)n(-c2ccc(C(C)(C)C#N)cc2)c2c3cc(-c4cnc5ccccc5c4)ccc3ncc21 | enzyme activity, inhibitor | 10 µM | remaining activity | 12% |
| COc1ccc2c(O[C@@H]3C[C@H]4C(=O)N[C@]5(C(=O)O)CC5/C=C\CCCCC[C@H](NC(=O)OC5CCCC5)C(=O)N4C3)cc(-c3csc(NC(=O)C(C)C)n3)nc2c1C (some centres unmarked) | cell-free assay, competition with immobilised ligand | 1 µM | remaining binding | 100% |
| CCN(CC)c1ccc(C2=NNC(=O)CC2C)cc1[N+](=O)[O-] (centres unmarked) | enzyme activity, inhibitor | 10 µM | remaining activity | 97% |
| CN1CC(Oc2cnc(C#N)cc2-c2ccn3nc(NC(=O)C4CC4)cc3c2)C1 | enzyme activity, inhibitor | 1 µM | inhibition | 2% |
| O=C(O)[C@H]1[C@H](Cn2nnc3ccccc3c2=O)CC[C@@H]1C(=O)c1ccc(OCCC2CCOCC2)cc1 | cell-free assay, competition with immobilised ligand | 1 µM | remaining binding | 100% |
| COc1cc2ncnc(Nc3ccc(F)c(Cl)c3)c2cc1OCCCN1CCOCC1 | cell-free assay | 0.5 µM | remaining signal | 104% |
| C[C@H](c1ccnc(Nc2nc3ccc(-c4cc(N(C)C)ncn4)cc3[nH]2)c1)N1CCN(C(=O)CC(F)(F)F)CC1 | cell-free assay, competition with immobilised ligand | 0.1 µM | remaining binding | 100% |
| COc1cc2ncnc(Nc3ccc(Oc4ccccc4)c(C)c3C)c2cc1OC | enzyme activity, inhibitor | 1 µM | inhibition | 0% |
| Nc1ncnc2occ(-c3ccc(NC(=O)Nc4cc(C(F)(F)F)ccc4F)cc3)c12 | cell-free assay, inhibitor | 20 µM | remaining signal | 0% |
| c1ccc(N2CCN(Cc3nc4ccccc4[nH]3)CC2)nc1 | binding, competition with immobilised ligand | 1 µM | remaining binding | 100% |
| CCCOc1ccc(OC)c(F)c1C(=O)c1ccc(C(=O)N[C@@H]2CNC[C@H]2NC(=O)c2ccc3[nH]ncc3c2)cc1 | enzyme activity, inhibitor | 10 µM | remaining activity | 61% |
| C[C@@H](c1cccc(C#N)c1)n1cc(Cl)cc(C(N)=O)c1=N | cell-free assay, competition with immobilised ligand | 1 µM | remaining binding | 90% |
| CC(C)(C)c1nc2c(s1)c1nc(N)ncc1c1ccc(NS(=O)(=O)c3c(F)cccc3F)c(F)c12 | enzyme activity, inhibitor, radiometric | 1 µM | remaining activity | 114% |
| Cc1cnc(NC2CCOCC2)nc1-n1cnc(C(=O)NC(CN)c2cc(F)cc(Cl)c2)c1 (centres unmarked) | enzyme activity, inhibitor, radiometric | 1 µM | remaining activity | 100% |
| CC(=O)N1CCC(c2ccc(C(=O)NC(=N)N)cc2C(F)(F)F)CC1 | cell-free assay, competition with immobilised ligand | 1 µM | remaining binding | 100% |
| COc1cc(Nc2cnc(C#N)c(O[C@H](C)CN(C)C)n2)ncc1-c1cnn(C)c1 | enzyme activity, inhibitor, radiometric | 10 µM | remaining activity | 56% |
| CC/C(=N\NC(=O)NCc1cccc(O)c1)c1ccc(O)c(C)c1O | enzyme activity, inhibitor | 0.1 µM | inhibition | 1.4% |
| Cc1c(NC(=O)c2cc(C(N)=O)nc3cc(F)ccc23)c(C(F)(F)F)nn1Cc1ccc(C#N)cc1 | cell-free assay, competition with immobilised ligand | 1 µM | remaining binding | 88% |
| Cc1ccc(Nc2nccc(N(C)c3ccc4c(C)n(C)nc4c3)n2)cc1S(N)(=O)=O | enzyme activity, inhibitor | 10 µM | inhibition | 83% |
| O=C(Nc1cnn(-c2csc(C(=O)NC3COC3)c2)c1)Nc1c(F)cccc1Cl | enzyme activity, inhibitor | 5 µM | remaining activity | 95.3% |
| N#CCCc1ccc2c(c1)-c1[nH]c3ccc([N+](=O)[O-])cc3c1CC(=O)N2 | cell-free assay | 0.5 µM | remaining signal | 14% |
